For experiment [1], the system named is EcTrmD G134A. The experiment in a line: Pre-steady-state methyl transfer kinetics, G134A mutant. In kind it is biochemical, E. coli. The settings on record: G134A relative to wild-type enzyme.
The subject of experiment [2] is EcTrmD Y115F. The experiment in a line: Pre-steady-state methyl transfer kinetics, Y115F mutant. Type of experiment: biochemical, E. coli. Conditions: Y115F relative to wild-type enzyme.
In experiment [3] the test system is EcTrmD R154A. The experiment in a line: Pre-steady-state methyl transfer kinetics, R154A mutant. Type of experiment: biochemical, E. coli. The settings on record: R154A relative to wild-type enzyme.
In experiment [4] the test system is EcTrmD H180*A. Description: Pre-steady-state methyl transfer kinetics, H180*A mutant. Type of experiment: biochemical, E. coli. Conditions: H180*A relative to wild-type enzyme.
Experiment [5] relates to EcTrmD Y136A. Description: Pre-steady-state methyl transfer kinetics, Y136A mutant. Type of experiment: biochemical, E. coli. Conditions: Y136A relative to wild-type enzyme.
The test system of experiment [6] is EcTrmD D169*A. The experiment in a line: Pre-steady-state methyl transfer kinetics, D169*A mutant. Type of experiment: biochemical, E. coli. Conditions: D169*A relative to wild-type enzyme.
For experiment [7], the target named is TrmD Y115A dimer (Escherichia coli, UniProt P0A873, Y115A). Type of experiment: binding, E. coli. The settings on record: Y115 mutant; room temperature; pH 8.0.
TrmD Y115A dimer, sequence (P0A873 whole entry Y115A): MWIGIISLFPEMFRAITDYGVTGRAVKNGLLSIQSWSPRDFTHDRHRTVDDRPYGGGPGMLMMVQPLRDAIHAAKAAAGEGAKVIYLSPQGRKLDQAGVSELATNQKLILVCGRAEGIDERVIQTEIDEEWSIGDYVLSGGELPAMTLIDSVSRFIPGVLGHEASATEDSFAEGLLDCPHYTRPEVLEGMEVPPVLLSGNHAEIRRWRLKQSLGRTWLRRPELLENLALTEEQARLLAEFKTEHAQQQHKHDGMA
Experiment [8] concerns the target wild-type EcTrmD (Escherichia coli, UniProt P0A873). Type of experiment: biochemical, E. coli. Conditions: single turnover, 37 °C.
Experiment [9] has as its target wild-type TrmD dimer (Escherichia coli, UniProt P0A873). Description: Fluorescence titration. Conditions: wild-type enzyme; room temperature; pH 8.0. Type of experiment: binding, E. coli. In short, it runs like this: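 His-tagged enzyme expressed in E. coli SG13009 and purified by cobalt-affinity and MonoQ ion-exchange chromatography. Concentration was measured by Bradford against BSA and corrected for active dimer fraction. Increasing AdoMet was added to the dimer, and intrinsic Trp fluorescence quenching was followed with excitation at 295 nm and emission at 304–400 nm.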

Experiment [10] has as its system EcTrmD S170*A. The experiment in a line: Pre-steady-state methyl transfer kinetics, S170*A mutant. Type of experiment: biochemical, E. coli. The settings on record: S170*A relative to wild-type enzyme.
The subject of experiment [11] is EcTrmD G59A. The experiment in a line: Pre-steady-state methyl transfer kinetics, G59A mutant. The settings on record: G59A relative to wild-type enzyme. In kind it is biochemical, E. coli.
Experiment [12] deals with EcTrmD P89A. Description: Pre-steady-state methyl transfer kinetics, P89A mutant. In kind it is biochemical, E. coli. The settings on record: P89A relative to wild-type enzyme.
For experiment [13], the system named is EcTrmD Q90A. The experiment in a line: Pre-steady-state methyl transfer kinetics, Q90A mutant. Type of experiment: biochemical, E. coli. Conditions: Q90A relative to wild-type enzyme.
The test system of experiment [14] is EcTrmD Y86A. The experiment in a line: Pre-steady-state methyl transfer kinetics, Y86A mutant. Type of experiment: biochemical, E. coli. Conditions: Y86A relative to wild-type enzyme.
Experiment [15] relates to EcTrmD G55A. The experiment in a line: Pre-steady-state methyl transfer kinetics, G55A mutant. Type of experiment: biochemical, E. coli. Conditions: G55A relative to wild-type enzyme.
Experiment [16] relates to EcTrmD P89W. Description: Pre-steady-state methyl transfer kinetics, P89W mutant. Type of experiment: biochemical, E. coli. The settings on record: P89W relative to wild-type enzyme.
Experiment [17] has as its system EcTrmD D177*A. The experiment in a line: Pre-steady-state methyl transfer kinetics, D177*A mutant. Type of experiment: biochemical, E. coli. The settings on record: D177*A relative to wild-type enzyme.
Experiment [18] concerns EcTrmD G141A. The experiment in a line: Pre-steady-state methyl transfer kinetics, G141A mutant. The settings on record: G141A relative to wild-type enzyme. Type of experiment: biochemical, E. coli.
Experiment [19] has as its system EcTrmD E116A. The experiment in a line: Pre-steady-state methyl transfer kinetics, E116A mutant. The settings on record: E116A relative to wild-type enzyme. In kind it is biochemical, E. coli.
Experiment [20] concerns EcTrmD Y115A. The experiment in a line: Pre-steady-state methyl transfer kinetics, Y115A mutant. Conditions: Y115A relative to wild-type enzyme. In kind it is biochemical, E. coli.

wild-type TrmD dimer, sequence (P0A873 whole entry): as the sequence (P0A873 whole entry Y115A) above, with A115Y counted along it
wild-type EcTrmD, sequence (P0A873 whole entry): as the sequence (P0A873 whole entry Y115A) above, with A115Y counted along it

`C[S+](CC[C@H](N)C(=O)[O-])C[C@H]1O[C@@H](n2cnc3c(N)ncnc32)[C@H](O)[C@@H]1O` (some centres unmarked) [AdoMet, S-adenosyl methionine]: the “fold-change in Kd (AdoMet), decrease in AdoMet binding” value in experiment [1] is on record as 19.0 fold; in experiment [4], 4.4 fold; in experiment [5] it was 8.4 fold; in [10], 2.6 fold; in experiment [17], 9.0 fold; in experiment [18], 32.2 fold. Further, the “fold-change in Kd (AdoMet), effect on AdoMet binding” value came out at 8.0 fold in experiment [2]; 3.2 fold in experiment [11]; 2.6 fold in experiment [12]; 1.2 fold in [13]; 2.8 fold in [14]; 12.8 fold in [15]. Also, the results for the “fold-change in Kd (AdoMet), effect on AdoMet binding” value in experiment [16], in experiment [19] and in experiment [20] were 23 fold, 6.0 fold and 6.3 fold, respectively. In addition, the “effect on AdoMet binding” value in [3] and in [6] was “neither had an effect” throughout. Besides, the “binding stoichiometry of AdoMet per dimer” value in [7] and in experiment [9] was “two molecules of AdoMet per dimer” throughout. Besides, in experiment [8], the “kchem from enzyme titration of AdoMet” value amounted to 0.113 ± 0.003 s⁻¹.

(Values after PMC5429141 (Nature structural & molecular biology, 2016).)
